High-throughput results deposited in PubChem BioAssay by Broad Institute.
Shown is part of a subset that was picked to be rich in hits.
IDH1 R132H inh: inhibitors of human IDH1 R132H. O75874. IDH1 R132H reductase, diaphorase/resazurin fluorescence, 60 min. inhibition, % at 10 µM. 70,000 compounds, 0.18% hits. AID 624101; in the data active = inhibition above about 34%; inconclusive = no clear call, values can overlap the other calls; inactive = below about 11%;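 also: 0% = DMSO and 100% = no enzyme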
Target sequence (O75874 whole entry R132H): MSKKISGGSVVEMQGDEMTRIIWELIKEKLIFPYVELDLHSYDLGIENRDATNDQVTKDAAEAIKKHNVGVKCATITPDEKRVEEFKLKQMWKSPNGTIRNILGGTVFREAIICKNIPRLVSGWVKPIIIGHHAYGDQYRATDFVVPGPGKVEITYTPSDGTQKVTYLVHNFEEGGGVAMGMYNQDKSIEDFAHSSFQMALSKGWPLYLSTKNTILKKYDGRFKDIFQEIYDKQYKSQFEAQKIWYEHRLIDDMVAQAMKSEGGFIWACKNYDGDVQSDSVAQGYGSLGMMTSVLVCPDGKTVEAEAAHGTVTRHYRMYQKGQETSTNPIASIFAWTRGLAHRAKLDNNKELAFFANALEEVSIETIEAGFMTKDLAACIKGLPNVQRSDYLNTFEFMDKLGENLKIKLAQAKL
KDM4C inh: KDM4C (human) demethylase inhibition | GST-KDM4C 2-372, H3K9me3 peptide, LANCE TR-FRET | inhibition, % at 12.5 µM | 96,000 compounds, 0.15% hits | AID 720574;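 active = mean replicate inhibition above about 25%, with at least 55% of replicates also reaching it, limit read from the data, passing the limit was not always enough; inconclusive = only one of those two conditions met; inactive = neither condition met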
Target sequence (Q9H3R0 2-372 limits assumed): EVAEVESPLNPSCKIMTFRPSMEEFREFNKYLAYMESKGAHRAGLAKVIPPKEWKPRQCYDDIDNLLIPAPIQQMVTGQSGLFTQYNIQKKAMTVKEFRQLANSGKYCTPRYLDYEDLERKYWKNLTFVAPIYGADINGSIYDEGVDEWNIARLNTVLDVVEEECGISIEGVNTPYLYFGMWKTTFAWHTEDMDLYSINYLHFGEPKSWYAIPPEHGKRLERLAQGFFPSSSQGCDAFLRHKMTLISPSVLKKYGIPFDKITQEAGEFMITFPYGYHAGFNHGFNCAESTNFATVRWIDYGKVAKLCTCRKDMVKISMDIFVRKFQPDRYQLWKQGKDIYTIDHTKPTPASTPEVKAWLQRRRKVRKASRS
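Test system – GST-tagged GASC-1 (JMJD2C) catalytic fragment, aa 2-372 · Medium – HEPES buffer, pH 7.5, plus ascorbate · Reagent – H3K9me3 peptide with Fe(II)/2OG · Compound – one test concentration per compound · Timing – 30 min reaction, 60 min detection, RT · Technique – TR-FRET with Eu antibody and ULight streptavidin, EDTA stop · Read-out basis – inhibition from TR-FRET ratio decrease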
T cruzi growth-1: T. cruzi proliferation inhibition; AID 624255; 77,000 compounds, 5.9% hits; inhibition, % at 8.34 µM; T. cruzi beta-gal in NIH3T3, GalScreen luminescence, 90 h;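 active = mean inhibition above about 93%, with at least 55% of replicates each passing it, limit read from the data, passing the limit was not always enough; inconclusive = only one of those two conditions holds; inactive = neither condition holds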
T cruzi growth-2: inhibitors of T. cruzi proliferation | shares compounds with T cruzi growth-1 | inhibition, % at 8.35 µM | 5,600 compounds, 72% hits | T. cruzi beta-gal in NIH3T3, GalScreen luminescence, 90 h;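 active = mean replicate inhibition above about 95% and at least 55% of replicates individually reaching it, limit read from the data; inconclusive = only one of the two criteria is met; inactive = neither criterion is met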
T cruzi growth-3: inhibitors of T. cruzi proliferation; T. cruzi beta-gal in NIH3T3, GalScreen luminescence, 90 h; shares compounds with T cruzi growth-1; 5,600 compounds, 21% hits; inhibition, % at 2.09 µM;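 active = mean inhibition above about 95%, with at least 55% of replicates also reaching it, limit read from the data; inconclusive = meets just one of the two conditions; inactive = meets neither condition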;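 also: plate controls were neutral control median for no effect and positive control median for full effect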
NIH3T3 tox: NIH/3T3 (mouse) viability loss; NIH/3T3 viability, CellTiter-Glo ATP luminescence, 90 h; 5,600 compounds, 14% hits; shares compounds with T cruzi growth-1; cytotoxicity (signal decrease), % at 8.35 µM;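 active = mean signal decrease across replicates above about 35% based on untreated-well scatter, with enough replicates individually passing, limit read from the data; inconclusive = no rule stated though some were filed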;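 also: 0% = median of neutral control wells and 100% = median of positive control wells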
NIH3T3 tox 2: kills mouse NIH/3T3 fibroblasts. shares compounds with T cruzi growth-1. NIH/3T3 viability, CellTiter-Glo ATP luminescence, 90 h. inhibition, % at 24.9 µM. 5,600 compounds, 56% hits;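 active = mean loss of cell viability signal at or above a set limit, and enough replicates individually reaching it; inconclusive = meets only the mean limit or only the replicate share; inactive = meets neither condition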;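 also: 0% = median of neutral control wells and 100% = median of positive control wells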
An asterisk follows results filed as active; ? = inconclusive; · = no result given; + = active, no number.

SMILES | IDH1 R132H inh | KDM4C inh | T cruzi growth-1 | T cruzi growth-2 | T cruzi growth-3 | NIH3T3 tox | NIH3T3 tox 2
COc1ccc(C#Cc2ccc([C@H]3[C@H]4CN(C(=O)Cc5cccnc5)CCCCN4[C@H]3CO)cc2)cc1 | · | 0.2 | 104.0* | 104.2* | 73.2 | 29.3 | 99.3*
COc1ccc(C#Cc2ccc([C@@H]3[C@@H](CO)N4CCCCN(C(=O)Cc5ccccc5)C[C@@H]34)cc2)cc1 | · | 1.0 | 110.9* | 89.8 | 104.1* | -1.2 | 103.3*
C=C1C([C@]2(C)C(CC(=O)OC)[C@@](C)(COC(C)=O)OC(=O)C[C@@H]2OC(C)=O)[C@@H](OC=O)[C@H](OC(=O)C(OC(C)=O)C(C)CC)[C@@]2(C)[C@H](c3ccoc3)CC(=O)C12O (some centres not stated) | 0.3 | · | · | · | · | · | ·
COc1ccc(C#Cc2ccc([C@@H]3[C@H]4CN(C(=O)Cc5cccnc5)CCCCN4[C@H]3CO)cc2)cc1 | · | 0.5 | 99.1* | 103.6* | 77.7 | 22.1 | 105.6*
Clc1ccc(C2=CCCC3CCC2N3)cn1 (configuration not stated) | 0.0 | · | · | · | · | · | ·
COc1ccc(C#Cc2ccc([C@@H]3[C@@H](CO)N4CCCCN(C(=O)Cc5cccnc5)C[C@@H]34)cc2)cc1 | · | 8.5 | 108.0* | 112.8* | 60.3 | 11.8 | 103.5*
C/C=C/c1ccc([C@H]2[C@H]3CN(C(=O)Cc4cccnc4)CCCCN3[C@H]2CO)cc1 | · | -0.4 | 2.8 | · | · | · | ·
O=C(Cc1cccnc1)N1CCCCN2[C@H](CO)[C@@H](c3ccc(C#CC4(O)CCCC4)cc3)[C@@H]2C1 | · | -1.2 | 8.6 | · | · | · | ·
C[C@@H]1CCOC(=O)C=CC=CC(=O)O[C@@H]2C[C@H]3O[C@@H]4C=C(CO)CC[C@]4(COC(=O)[C@H]1O)[C@]2(C)[C@]31CO1 | 0.0 | · | · | · | · | · | ·
Oc1ccc2c3c1OC1c4oc5ccccc5c4CC4(O)C(C2)N(CC2CC2)CCC314 (configuration not stated) | -3.3 | · | · | · | · | · | ·
COC(=O)[C@@H]1[C@@H](CO)[C@@H]2Cn3c(ccc(-c4ccccc4)c3=O)[C@H]1N2CC1CCCCC1 | · | -2.6 | 11.1 | · | · | · | ·
O=C(Cc1cccnc1)N1CCCCN2[C@@H](CO)[C@@H](c3ccc(/C=C/c4ccccc4)cc3)[C@@H]2C1 | · | -0.9 | 107.7* | 96.7* | 67.8 | 7.2 | 105.9*
C=C1[C@@H](C)[C@H]2[C@H](Cc3ccccc3)NC(=O)[C@]23OC(=O)/C=C\[C@H](O)CCC[C@@H](C)C/C=C/[C@H]3[C@@H]1O | -0.3 | · | · | · | · | · | ·
O=C(O)[C@@H]1[C@@H](CO)[C@@H]2Cn3c(ccc(C4=CCCCC4)c3=O)[C@H]1N2CCc1ccccc1 | · | -2.2 | 163.8* | 71.9 | 11.8 | 8.5 | 46.4*
Oc1cc2c(cc1O)C1c3ccccc3CNC1CC2 (configuration not stated) | -10.0 | · | · | · | · | · | ·
C=CC1CN2CCC3(C(=O)Nc4ccccc43)C2CC1/C(=C/OC)C(=O)OC (configuration not stated) | 0.0 | · | · | · | · | · | ·
COc1ccc(C#Cc2ccc([C@H]3[C@@H](CO)N4CCCCN(C(=O)Cc5ccccc5)C[C@H]34)cc2)cc1 | · | -1.6 | 76.7 | · | · | · | ·
Cc1cccc(N2C(=O)NC(=O)C(CCc3ccncc3)(CCc3ccncc3)C2=O)c1 | 3.4 | · | · | · | · | · | ·
O=C(O)[C@@H]1[C@@H](CO)[C@@H]2Cn3c(ccc(-c4ccccc4)c3=O)[C@H]1N2CC1CCCCC1 | · | -0.8 | 97.4* | -16.5 | 7.5 | -20.9 | -6.4
COCc1cc(OC(=O)N(C)C)nc(COc2ccc(Cl)cc2)n1 | -0.3 | · | · | · | · | · | ·
CC(C)(CN)CNc1ccc([N+](=O)[O-])c2cccnc12 | 0.3 | · | · | · | · | · | ·
O=C(Cc1ccccc1)N1CCCCN2[C@H](CO)[C@@H](c3ccc(C#CC4(O)CCCC4)cc3)[C@H]2C1 | · | -0.5 | 88.3 | · | · | · | ·
CC(C)(O)/C=C/C(=O)[C@](C)(O)C1[C@H](O)C[C@@]2(C)[C@@H]3CC=C4C(CC(=O)C(=O)C4(C)C)[C@]3(C)C(=O)C[C@@]12C (some centres not stated) | 0.6 | · | · | · | · | · | ·
CCCCC/C=C/C/C=C/C/C=C/C/C=C/CCCC(=O)Nc1ccc(O)cc1 | 0.3 | · | · | · | · | · | ·
O=C(Cc1ccccc1)N1CCCCN2[C@H](CO)[C@@H](c3ccc(-c4ccccc4)cc3)[C@@H]2C1 | · | -1.0 | 30.8 | · | · | · | ·
SMILES | IDH1 R132H inh | KDM4C inh | T cruzi growth-1 | T cruzi growth-2 | T cruzi growth-3 | NIH3T3 tox | NIH3T3 tox 2
COC(=O)[C@@H]1[C@@H](CO)[C@@H]2Cn3c(ccc(-c4ccccc4)c3=O)[C@H]1N2CC1CCCC1 | · | -2.5 | · | · | · | · | ·
C/C=C/c1ccc([C@H]2[C@H](CO)N3CCCCN(C(=O)Cc4cccnc4)C[C@@H]23)cc1 | · | 0.2 | 87.9 | · | · | · | ·
C/C=C(/C)C(=O)OC1CCN2CC=C(COC(=O)C(O)(C(C)O)C(C)(C)O)C12 (configuration not stated) | -0.1 | · | · | · | · | · | ·
O=C(Cc1ccccc1)N1CCCCN2[C@H](C1)[C@@H](c1ccc(C#Cc3ccccc3)cc1)[C@@H]2CO | · | -1.5 | 114.9* | 97.9* | 73.2 | ? | 102.9*
COc1ccc(C#Cc2ccc([C@H]3[C@H](CO)N4CCCCN(C(=O)Cc5cccnc5)C[C@@H]34)cc2)cc1 | · | -0.2 | 113.2* | 105.5* | 102.1* | 43.3* | 104.9*
COC(=O)[C@@H]1[C@@H](CO)[C@@H]2Cn3c(ccc(C4=CCCCC4)c3=O)[C@H]1N2CCc1ccccc1 | · | -0.1 | 46.7 | · | · | · | ·
COC(=O)[C@H]1[C@H](CO)[C@H]2Cn3c(ccc(-c4ccccc4F)c3=O)[C@@H]1N2CC1CCCC1 | · | 11.4 | + | 54.8 | -7.4 | 1.9 | 45.3*
COc1ccc(C#Cc2ccc([C@H]3[C@@H](CO)N4CCCCN(C(=O)Cc5cccnc5)C[C@@H]34)cc2)cc1 | · | 0.2 | 124.5* | 99.2* | 102.8* | 36.3* | 86.4*
OC[C@H]1O[C@@H](n2cnc3cc(Cl)c(Cl)cc32)C(O)[C@H]1O (some centres not stated) | 0.6 | · | · | · | · | · | ·
O=C(Cc1ccccc1)N1CCCCN2[C@H](C1)[C@H](c1ccc(C#Cc3ccccc3)cc1)[C@@H]2CO | · | -1.0 | 130.6* | 104.3* | 57.3 | 32.7 | 103.6*
COc1ccc(C#Cc2ccc([C@H]3[C@@H](CO)N4CCCCN(C(=O)Cc5cccnc5)C[C@H]34)cc2)cc1 | · | -1.4 | 115.1* | 101.9* | 84.5 | 46.3* | 102.7*
C/C=C(/C)C(=O)O[C@H]1C(C)=C2[C@H]([C@@H]1OC(=O)CCCCC)[C@@](C)(OC(C)=O)C[C@H](OC(=O)CCC)[C@@]1(O)[C@H]2OC(=O)[C@@]1(C)O | -2.4 | · | · | · | · | · | ·
O=C(Cc1cccnc1)N1CCCCN2[C@H](C1)[C@@H](c1ccc(/C=C/c3ccccc3)cc1)[C@@H]2CO | · | 2.5 | 102.6* | 104.6* | 99.8* | 48.1* | 105.0*
